Key:
[1] = molecular target: T1, S-adenosylmethionine decarboxylase proenzyme (Homo sapiens) (UniProt P17707)
T1 sequence (whole entry): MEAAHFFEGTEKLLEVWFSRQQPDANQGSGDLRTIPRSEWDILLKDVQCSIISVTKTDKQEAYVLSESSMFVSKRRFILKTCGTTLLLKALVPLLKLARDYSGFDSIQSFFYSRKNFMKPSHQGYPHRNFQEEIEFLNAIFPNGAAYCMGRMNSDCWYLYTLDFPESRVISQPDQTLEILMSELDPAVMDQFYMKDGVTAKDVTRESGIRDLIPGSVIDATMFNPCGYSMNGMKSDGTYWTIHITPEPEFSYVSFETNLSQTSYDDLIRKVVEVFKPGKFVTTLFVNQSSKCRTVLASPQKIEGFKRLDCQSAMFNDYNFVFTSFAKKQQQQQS

[2] = molecular target: T2, Ornithine decarboxylase (Rattus norvegicus, UniProt P09057); assay: In vitro inhibition against ornithine decarboxylase
T2 sequence (P09057 whole entry): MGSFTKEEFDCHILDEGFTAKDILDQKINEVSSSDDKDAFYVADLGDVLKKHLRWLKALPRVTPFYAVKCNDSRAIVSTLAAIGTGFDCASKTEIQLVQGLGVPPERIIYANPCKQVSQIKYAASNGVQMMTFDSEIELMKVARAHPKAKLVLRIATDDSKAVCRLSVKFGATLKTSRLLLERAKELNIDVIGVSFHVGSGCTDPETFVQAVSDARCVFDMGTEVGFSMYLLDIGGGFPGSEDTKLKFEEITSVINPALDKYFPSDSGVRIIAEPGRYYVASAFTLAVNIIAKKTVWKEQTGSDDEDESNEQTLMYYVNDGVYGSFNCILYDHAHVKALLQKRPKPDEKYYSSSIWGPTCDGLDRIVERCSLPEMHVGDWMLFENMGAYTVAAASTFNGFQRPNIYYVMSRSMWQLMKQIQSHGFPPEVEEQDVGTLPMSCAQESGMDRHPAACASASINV
Method in brief: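 Time-dependent inactivation of partially purified rat liver ODC (thioacetamide-induced, acid treatment at pH 4.6). Enzyme incubated at 37 °C in 30 mM phosphate pH 7.1, 5 mM DTT and 0.1 mM pyridoxal phosphate with varied inhibitor concentrations. Aliquots were assayed at intervals. Half-inactivation times were plotted against 1/[I] (Kitz–Wilson, least-squares fit) to give apparent K_I and τ1/2.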

[3] = molecular target: ornithine decarboxylase (Rattus norvegicus) (UniProt P09057); assay: Time of half-inactivation of ornithine decarboxylase extrapolated to infinite inhibitor concentration was determined; details: in vitro
[4] = In vitro inhibition against rat aorta semicarbazide-sensitive amine oxidase; type: tissue-based

Compound | Ka [1] | Ki [2] | half-inactivation time [3] | Ki [4]
NCCCCN | 16 µM | – | – | –
C#C[C@@H](N)CC[C@H](C)N | – | 3 µM | 1.7 min | –
NCCCC(N)(CF)C(=O)O (stereo unspecified) | – | 2.7 µM | 2.6 min | –
C#CC(N)CC(F)(F)CN (stereo unspecified) | – | – | – | 0.1 µM

Source: ChEMBL document CHEMBL1124320, “2,2-Difluoro-5-hexyne-1,4-diamine: a potent enzyme-activated inhibitor of ornithine decarboxylase” (J Med Chem, 1989)
